Our source for the MIC, LC50 and AFI values is ChEMBL document CHEMBL3045178, “Metabolites from Aspergillus fumigatus, an endophytic fungus associated with Melia azedarach, and their antifungal, antifeedant, and toxic activities” (J Agric Food Chem, 2012).

≈ marks a conversion by molar mass, not a printed value. A value given as a limit tells only on which side of the number the result lay.

One series has as its system Alternaria solani. Briefly: Antifungal activity against Alternaria solani at 28 degC after 48 hr microbroth dilution method. The series is classed as functional. In short, it runs like this:
(§1)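 Plant-pathogenic fungi isolated from infected plant organs. Fungi grown 18 h in PD medium at 28 ± 0.5 °C and 150 rpm, then diluted to about 1 × 10^6 CFU in PD medium. Compounds at 2 mg/mL DMSO stock, serially diluted in triplicate in PD medium in 96-well plates before the fungal suspension was added. DMSO served as negative control. After 48 h at 28 ± 0.5 °C, MIC taken as the lowest concentration with no visible growth.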
(Broth dilution looks for growth in wells or tubes with falling amounts of substance.)

Another series has as its system Alternaria alternata. Briefly: Antifungal activity against Alternaria alternata at 28 degC after 48 hr microbroth dilution method. The series is classed as functional. In short, it runs like this: as §1
In series [1] the test system is Colletotrichum gloeosporioides. Briefly: Antifungal activity against Colletotrichum gloeosporioides at 28 degC after 48 hr microbroth dilution method. The class given is functional. Put shortly: as §1
For another series, the system named is Fusarium solani. Briefly: Antifungal activity against Fusarium solani at 28 degC after 48 hr microbroth dilution method. The series is classed as functional. In short, it runs like this:
as §1

Series [2] concerns Fusarium oxysporum f. sp. niveum. Briefly: Antifungal activity against Fusarium oxysporum f. sp. niveum at 28 degC after 48 hr microbroth dilution method. The class given is functional. Put shortly: as §1
Series [3] deals with Fusarium oxysporum f. sp. vasinfectum. Briefly: Antifungal activity against Fusarium oxysporum f. sp. vasinfectum at 28 degC after 48 hr microbroth dilution method. The series is classed as functional. In short, it runs like this:
as §1

Another series deals with Fusarium graminearum. Briefly: Antifungal activity against Fusarium graminearum at 28 degC after 48 hr microbroth dilution method. The class given is functional. Put shortly: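 Microbroth dilution in PD medium. Fungi were grown 18 h at 28 ± 0.5 °C and 150 rpm, then diluted to about 1 × 10^6 CFU. Compounds (2 mg/mL DMSO stock) were serially diluted in triplicate and fungal suspension added. Incubated 48 h at 28 ± 0.5 °C. MIC was the lowest concentration with no visible growth. Controls: DMSO, carbendazim, hymexazol.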

Series [4] is described as follows: Toxicity in Artemia salina (brine shrimp) […]. The class given is organism-based. As to conditions: in vivo.
Another series concerns Mythimna separata. Briefly: Antifeedant activity against Mythimna separata (Oriental armyworm) larvae assessed as antifeedant index by area of the leaf consumed. The class given is functional. Set-up: concentration or dose not given beside the values. In short, it runs like this: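 Positive control prepared at 10 mg/mL in acetone; leaves treated with acetone alone served as control. Ten treated leaves and 10 larvae per Petri dish lined with moistened filter paper. Held at 25 ± 2 °C, 12L:12D, 65−80% rh. Leaf area consumed recorded after 48 h. AFI = (C − T)/C × 100%, from control and treated areas consumed. Three repetitions.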

A further series has as its system Botrytis cinerea. Briefly: Antifungal activity against Botryotinia fuckeliana at 28 degC after 48 hr microbroth dilution method. The series is classed as functional. Put shortly: as §1

Regarding `C[C@H]1C(=O)N2c3ccccc3[C@@]3(O)C[C@@H]4C(=O)N[C@](C)(c5nc6ccccc6c(=O)n54)N1[C@@H]23` [FUMIQUINAZOLINE D], the MIC was 25 µg/mL (≈ 56.4 µM) against Alternaria solani; 25 µg/mL (≈ 56.4 µM) against Alternaria alternata; 25 µg/mL (≈ 56.4 µM) in [1]; over 100 µg/mL with Fusarium solani; 50 µg/mL (≈ 113 µM) in series [2]; 50 µg/mL (≈ 113 µM) in series [3]. Moreover, the MIC against Fusarium graminearum and in the series on Botrytis cinerea was 25 µg/mL (≈ 56.4 µM) each time. Besides, the median lethal concentration (LC50) in series [4] is over 100 µg/mL. For the same compound, the AFI in the series with Mythimna separata came out at 10%.
Regarding `COc1ccc2c3c4n(c2c1)[C@H](C=C(C)C)OOC(C)(C)C[C@@H]4N1C(=O)[C@@H]2CCCN2C(=O)[C@]1(O)[C@H]3O` [VERRUCULOGEN], the MIC is 12.5 µg/mL (≈ 24.4 µM) with Alternaria solani; 6.25 µg/mL (≈ 12.2 µM) with Alternaria alternata; 6.25 µg/mL (≈ 12.2 µM) in [1]; 50 µg/mL (≈ 97.7 µM) against Fusarium solani; 12.5 µg/mL (≈ 24.4 µM) in series [2]; 25 µg/mL (≈ 48.9 µM) in series [3]. Moreover, the minimal inhibitory concentration (MIC) against Fusarium graminearum and with Botrytis cinerea was 6.25 µg/mL (≈ 12.2 µM) throughout. In [4], this compound showed a median lethal concentration (LC50) of 15.8 µg/mL (≈ 30.9 µM). The AFI in the series with Mythimna separata amounted to 55%.
For the compound `CC(=O)O[C@H]1C[C@@]2(C)[C@@H](CC[C@H]3[C@@]4(C)C=CC(=O)[C@@H](C)[C@@H]4[C@H](OC(C)=O)C(=O)[C@@]32C)/C1=C(\CCC=C(C)C)C(=O)O` [HELVOLIC ACID], the minimum inhibitory concentration (MIC) in the series with Alternaria solani was 12.5 µg/mL (≈ 22 µM); with Alternaria alternata, 6.25 µg/mL (≈ 11 µM); in [1] it was 6.25 µg/mL (≈ 11 µM); against Fusarium solani, 50 µg/mL (≈ 87.9 µM); in series [2] it was 12.5 µg/mL (≈ 22 µM); in series [3], 25 µg/mL (≈ 44 µM). In addition, the minimum inhibitory concentration (MIC) in the series on Fusarium graminearum and in the series with Botrytis cinerea was 6.25 µg/mL (≈ 11 µM) throughout. The same compound yielded an LC50 in series [4] of 73.7 µg/mL (≈ 130 µM). In addition, the AFI with Mythimna separata is 7.5%.

Usually MIC stands for the lowest concentration found to suppress growth. The term LC50 denotes the concentration lethal to half of the exposed cells or organisms.
